Data: ChEMBL document CHEMBL4765374, “8-Alkynyl-3-nitroimidazopyridines display potent antitrypanosomal activity against both T. b. brucei and cruzi” (Eur J Med Chem, 2020)

Columns and labels:
[1] = Cytotoxicity against human HepG2 cells assessed as reduction in cell viability after 72 hrs by MTT assay; type: cell-based
Leishmania donovani [2] = assay: Antileishmanial activity against Leishmania donovani MHOM/IN/00/DEVI promastigotes assessed as inhibition of metabolic activity measured after 72 hrs by MTT assay; type: functional, organism-based
Procedure, shortened: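 L. donovani MHOM/IN/00/DEVI promastigotes grown in Schneider's medium with 20% FCS at 27 °C. Log-phase parasites at 10⁶/mL were exposed in duplicate to serial compound concentrations in DMSO (final <0.5%) for 72 h at 27 °C. MTT was added for 4 h and absorbance read at 570 nm. EC50 from non-linear regression, mean of at least three independent experiments.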

[3] = Selectivity index, ratio of CC50 for cytotoxicity against human HepG2 cells to EC50 for antileishmanial activity against Leishmania donovani MHOM/IN/00/DEVI promastigotes; type: toxicity, cell-based; settings: read-out: Selectivity Index
[4] = system: Trypanosoma brucei brucei; assay: […] activity against Trypanosoma brucei brucei AnTat 1.9 measured after 74 hrs by Alamar blue assay; type: functional, organism-based; settings: AnTat 1.9, 74 h
Procedure, shortened: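 Bloodstream T. b. brucei AnTat 1.9 grown at 37 °C, 5% CO₂ in MEM with Earle's salts plus mercaptoethanol, L-cysteine, bathocuproine sulfate and 20% heat-inactivated horse serum. Seeded at 2000 parasites/100 µL and exposed in duplicate to compounds in DMSO for 69 h. Alamar Blue then added for 5 h, fluorescence read at ex 530/em 590 nm. EC50 by nonlinear regression from three independent experiments.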

[5] = Selectivity index, ratio of CC50 for human HepG2 cells to EC50 for Trypanosoma brucei brucei AnTat 1.9; type: toxicity; settings: read-out: Selectivity Index
[6] = Solubility of the compound in aqueous medium at highest dose; type: physicochemical; settings: buffer
THP-1 = assay: Cytotoxicity against human THP-1 cells assessed as reduction in cell viability after 72 hrs by MTT assay; type: functional
Procedure, shortened: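 THP-1 cells at 5×10⁴ cells/mL in complete RPMI were exposed in duplicate to compounds in DMSO (final <0.5%) for 72 h at 37 °C. MTT at 0.5 mg/mL for 2 h, formazan dissolved in DMSO, absorbance read at 570 nm with 630 nm reference. CC50 from the dose-response curve, mean of three independent experiments.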

Leishmania donovani [7] = assay: Antileishmanial activity against wild type Leishmania donovani BOB (MHOM/SD/62/1S-CL2D) promastigotes incubated for 72 hrs by resazurin dye based assay; type: functional, organism-based
Procedure, shortened: (§1)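 Clonal L. donovani LdBOB promastigotes grown at 26 °C in modified M199; NTR1- and NTR2-overexpressing lines maintained with nourseothricin (100 µg/mL). Triplicate 10 mL cultures seeded at 5×10^4 parasites/mL with drug for 72 h; 200 µL aliquots then given 50 µM resazurin, fluorescence (ex 528/em 590 nm) after 4 h more. EC50 from slope-factor equation; experiments repeated at least twice, mean plus standard deviation.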

Leishmania donovani [8] = assay: Antileishmanial activity against Leishmania donovani BOB (MHOM/SD/62/1S-CL2D) promastigotes overexpressing NTR1 incubated for 72 hrs by resazurin dye based assay; type: functional, organism-based; procedure, shortened: as §1
Leishmania donovani [9] = assay: Antileishmanial activity against Leishmania donovani BOB (MHOM/SD/62/1S-CL2D) promastigotes overexpressing NTR2 incubated for 72 hrs by resazurin dye based assay; type: functional, organism-based; procedure, shortened: as §1
[10] = system: Trypanosoma brucei brucei; assay: Antitrypanosomal activity against bloodstream form of wild type Trypanosoma brucei brucei S427 trypomastigotes incubated for 72 hrs; type: functional, organism-based; settings: S427, 72 h
Procedure, shortened: (§2)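 Bloodstream-form T. brucei 'single marker' S427 cultured at 37 °C in HMI9-T with 2.5 µg/mL G418. The NTR1-overexpressing line was kept with 2.5 µg/mL phleomycin and induced with 1 µg/mL tetracycline 48 h before testing. Triplicate cultures seeded at 1×10^5 cells/mL with inhibitor. Cell densities counted after 72 h. EC50 from slope-factor equation.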

[11] = system: Trypanosoma brucei brucei; assay: Antitrypanosomal activity against bloodstream form of Trypanosoma brucei brucei S427 trypomastigotes overexpressing NTR incubated for 72 hrs; type: functional, organism-based; settings: S427, 72 h; procedure, shortened: as §2

SMILES	CC50 at 72 h [1]	EC50 (Leishmania donovani [2])	selectivity ratio [3]	EC50 [4]	selectivity ratio [5]	solubility [6]	other results
CC(C)(O)C#Cc1cc(Cl)cn2c([N+](=O)[O-])c(CS(=O)(=O)c3ccccc3)nc12	> 62500 nM	3000 nM	> 20.8	120 nM	> 521	Insoluble	–
CC1CS(=O)(=O)CCN1/N=C/c1ccc([N+](=O)[O-])o1 (configuration not stated) [NIFURTIMOX]	45200 nM	–	–	2600 nM	17.4	–	–
CCCCCCCCCCCCCCCCOP(=O)([O-])OCC[N+](C)(C)C [MILTEFOSINE]	–	–	–	–	–	–	CC50 (THP-1): 35000 nM
CCC(O)CC#Cc1cc(Cl)cn2c([N+](=O)[O-])c(CS(=O)(=O)c3ccccc3)nc12 (configuration not stated)	> 62500 nM	1600 nM	> 39.1	40 nM	> 1560	Insoluble	EC50 (Leishmania donovani [7]): 7300 nM; EC50 (Leishmania donovani [8]): 400 nM; EC50 (Leishmania donovani [9]): 8500 nM; EC50 [10]: 200 nM; EC50 [11]: 66.3 nM
O=[N+]([O-])c1c(CS(=O)(=O)c2ccccc2)nc2c(C#CC3(O)CCCCC3)cc(Cl)cn12	> 25000 nM	1000 nM	> 25	100 nM	> 250	Insoluble	–
O=[N+]([O-])c1c(CS(=O)(=O)c2ccccc2)nc2c(Br)cc(Br)cn12	> 31000 nM	1800 nM	–	2900 nM	–	Insoluble	–
O=[N+]([O-])c1c(CS(=O)(=O)c2ccccc2)nc2c(C#Cc3ccccc3)cc(Cl)cn12	> 3900 nM	–	–	–	–	Insoluble	–
O=[N+]([O-])c1c(CS(=O)(=O)c2ccccc2)nc2c(C#Cc3cccs3)cc(Cl)cn12	> 3900 nM	–	–	–	–	Insoluble	–
Nc1c(CS(=O)(=O)c2ccccc2)nc2c(C#CCCO)cc(Cl)cn12	> 62500 nM	> 62500 nM	–	6800 nM	> 9.2	Insoluble	–
O=[N+]([O-])c1c(CS(=O)(=O)c2ccccc2)nc2c(C#Cc3cccnc3)cc(Cl)cn12	> 3900 nM	–	–	–	–	Insoluble	–
O=[N+]([O-])c1c(CS(=O)(=O)c2ccccc2)nc2c(C#CCO)cc(Cl)cn12	10100 nM	3900 nM	2.6	120 nM	84.2	–	–
COc1cccc2c1C(=O)c1c(O)c3c(c(O)c1C2=O)C[C@@](O)(C(=O)CO)C[C@@H]3O[C@H]1C[C@H](N)[C@H](O)[C@H](C)O1 [DOXORUBICIN]	–	–	–	–	–	–	CC50 (THP-1): 700 nM
CC(O)C#Cc1cc(Cl)cn2c([N+](=O)[O-])c(CS(=O)(=O)c3ccccc3)nc12 (configuration not stated)	44200 nM	4700 nM	9.4	40 nM	1100	–	–
CSc1ccc(OCc2ncc([N+](=O)[O-])n2C)cc1 [FEXINIDAZOLE]	–	1200 nM	–	600 nM	–	–	CC50 (THP-1): > 200000 nM
NCCCC(N)(C(=O)O)C(F)F (configuration not stated) [EFLORNITHINE]	> 100000 nM	–	–	–	> 7.5	–	–
COc1ccc(C#Cc2cc(Cl)cn3c([N+](=O)[O-])c(CS(=O)(=O)c4ccccc4)nc23)cc1	> 3900 nM	–	–	–	–	Insoluble	–
COc1ccccc1C#Cc1cc(Cl)cn2c([N+](=O)[O-])c(CS(=O)(=O)c3ccccc3)nc12	> 3900 nM	–	–	–	–	Insoluble	–
COc1cccc(C#Cc2cc(Cl)cn3c([N+](=O)[O-])c(CS(=O)(=O)c4ccccc4)nc23)c1	> 3900 nM	–	–	–	–	Insoluble	–
O=[N+]([O-])c1c(CS(=O)(=O)c2ccccc2)nc2c(C#Cc3ccccc3F)cc(Cl)cn12	> 3900 nM	–	–	–	–	Insoluble	–
O=[N+]([O-])c1c(CS(=O)(=O)c2ccccc2)nc2c(C#Cc3cccc(F)c3)cc(Cl)cn12	> 3900 nM	–	–	–	–	Insoluble	–
O=[N+]([O-])c1c(CS(=O)(=O)c2ccccc2)nc2c(C#CCOc3ccccc3)cc(Cl)cn12	8400 nM	1300 nM	6.5	160 nM	52.5	–	–
Nc1ccc(C#Cc2cc(Cl)cn3c([N+](=O)[O-])c(CS(=O)(=O)c4ccccc4)nc23)cc1	> 3900 nM	–	–	–	–	Insoluble	–
O=[N+]([O-])c1c(CS(=O)(=O)c2ccccc2)nc2c(-c3ccncc3)cc(Cl)cn12	> 50000 nM	1200 nM	–	250 nM	–	–	–
O=C(Cn1ccnc1[N+](=O)[O-])NCc1ccccc1 [BENZNIDAZOLE]	–	–	–	–	–	–	CC50 (THP-1): > 200000 nM
Cc1ccc(C(=O)Nc2ccc(S(=O)(=O)O)c3cc(S(=O)(=O)O)cc(S(=O)(=O)O)c23)cc1NC(=O)c1cccc(NC(=O)Nc2cccc(C(=O)Nc3cc(C(=O)Nc4ccc(S(=O)(=O)O)c5cc(S(=O)(=O)O)cc(S(=O)(=O)O)c45)ccc3C)c2)c1 [SURAMIN]	> 100000 nM	–	–	–	–	–	–
O=[N+]([O-])c1c(CS(=O)(=O)c2ccccc2)nc2c(C#Cc3ccc(CO)cc3)cc(Cl)cn12	> 15600 nM	1600 nM	> 9.8	160 nM	> 97.5	Insoluble	–
CC(O)(C#Cc1cc(Cl)cn2c([N+](=O)[O-])c(CS(=O)(=O)c3ccccc3)nc12)c1ccccc1 (configuration not stated)	18800 nM	1000 nM	18.8	130 nM	> 145	–	–
O=[N+]([O-])c1c(CS(=O)(=O)c2ccccc2)nc2c(Sc3ccc(Cl)cc3)cc(Cl)cn12	–	1000 nM	–	1300 nM	> 76.9	–	–
O=[N+]([O-])c1c(CS(=O)(=O)c2ccccc2)nc2c(C#CC3(O)CCCC3)cc(Cl)cn12	> 31300 nM	1700 nM	> 18.4	100 nM	> 313	Insoluble	–
O=[N+]([O-])c1c(CS(=O)(=O)c2ccccc2)nc2c(C#Cc3ccc(F)cc3)cc(Cl)cn12	> 3900 nM	–	–	–	–	Insoluble	–
